# Published values collected from several papers.
# Lines come from different studies, so protocols differ.
# Cell line: A549
# Observed: cell growth or viability
SMILES,technique,concentration,time,quantity,result
C=C(C)[C@H](CC=C(C)C)Cc1c(O)cc(O)c2c1O[C@H](c1ccccc1O)CC2=O,MTT,,48 h,IC50,36.1 µM
O=C1OC2(c3ccc(O)cc3Oc3cc(O)ccc32)c2ccccc21,CCK-8,,48 h,CC50,> 200 µM
CN(Cc1cnc2nc(N)nc(N)c2n1)c1ccc(C(=O)N2CCCCC2)cc1,ATP luminescence,,,GI50,34.9 µM
O=C(O)c1ccc2c(c1)C(=O)OC21c2ccc(O)cc2Oc2cc(O)ccc21,CCK-8,,48 h,CC50,> 200 µM
COc1cccc2c1C(=O)c1c(O)c3c(c(O)c1C2=O)C[C@@](O)(C(=O)CO)C[C@@H]3O[C@H]1C[C@H](N)[C@H](O)[C@H](C)O1,MTT,,48 h,IC50,1.4 µM
Nc1nc(N)c2nc(CNc3ccc(C(=O)NCCc4ccccc4)cc3)cnc2n1,ATP luminescence,,,GI50,38.8 µM
CCCCCCCCCC#CCCCCC(=O)O,MTS,,24 h,IC50,16 µM
O=C1OC2(c3ccc(O)cc3Oc3cc(O)ccc32)c2ccc(NC(=S)NCCS)cc21,CCK-8,,48 h,CC50,> 200 µM
O=C(O)CCCCC#CCCCC1CCCCC1,MTS,,24 h,IC50,40 µM
Nc1nc(N)c2nc(CNc3ccc(C(=O)c4ccccc4)cc3)cnc2n1,ATP luminescence,,,GI50,13.7 µM
"C=C(C)C(CC=C(C)C)Cc1c(O)cc(OC)c2c1O[C@H](c1ccc(O)cc1O)CC2=O (single isomer, unassigned; (-))",MTT,,,IC50,50.5 µM
O=C1OC2(c3cc(Cl)c(O)cc3Oc3cc(O)c(Cl)cc32)c2ccccc21,CCK-8,,48 h,CC50,> 200 µM
CC(C)=CCc1c(O)c(CC=C(C)C)c2occ(-c3ccc(O)cc3)c(=O)c2c1O,MTT,100 µg/mL,,viability,121%
O=C1OC2(c3cc(I)c(O)c(I)c3Oc3c2cc(I)c(O)c3I)c2c(Cl)c(Cl)c(Cl)c(Cl)c21,CCK-8,,48 h,CC50,> 200 µM
O=C(O)CCCC/C=C\CCCc1ccccc1,MTS,,,IC50,61 µM
